Assay results reported in ChEMBL document CHEMBL3784919, “Design and synthesis of novel 5-aminosalicylate (5-ASA)-4-thiazolinone hybrid derivatives with promising antiproliferative activity” (Bioorg Med Chem Lett, 2016).

Tests used:
[1] = Cytotoxicity against human F180 cells assessed as cell viability after 48 hrs by SRB assay; type: cell-based; conditions: F180, 48 h
[2] = Antiproliferative activity against human HCT116 cells assessed as cell viability after 48 hrs by SRB assay; type: functional, cell-based; conditions: HCT-116, 48 h
[3] = system: MCF7; assay: Antiproliferative activity against human MCF7 cells assessed as cell survival at 10 uM after 48 hrs by SRB assay; type: functional; conditions: MCF7, 48 h, read-out: Survival
In short: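 Human breast cancer MCF-7 cells were exposed once to a single compound concentration for 48 h. Vehicle controls received DMSO, added as 0.1%. Survival was read by sulforhodamine B staining and expressed as percent of cells remaining relative to the DMSO control, set at 100%, with SD.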

[4] = system: HeLa; assay: Antiproliferative activity against human HeLa cells assessed as cell viability after 48 hrs by SRB assay; type: functional, cell-based
[5] = system: A549; assay: Antiproliferative activity against human A549 cells assessed as cell viability after 48 hrs by SRB assay; type: functional, cell-based; conditions: A549, 48 h
[6] = system: MCF7; assay: Antiproliferative activity against human MCF7 cells assessed as cell viability after 48 hrs by SRB assay; type: functional, cell-based; conditions: MCF7, 48 h
[7] = Ratio of compound IC50 to doxorubicin IC50 for human F180 cells; type: ADME, cell-based; conditions: read-out: Ratio IC50

For `COC(=O)c1cc(NC2=NC(=O)/C(=C/c3ccc(C)cc3)S2)ccc1O`, the IC50 [1] was 1050 nM, the IC50 [2] was 450 nM and the viability at 10 µM [3] was 17.8%. It also gave an IC50 [4] of 85 nM, an IC50 [5] of 2200 nM and an IC50 [6] of 410 nM.
For `COC(=O)c1cc(NC2=NC(=O)/C(=C/c3ccccc3O)S2)ccc1O`, the IC50 [1] was > 10000 nM, the IC50 [2] was 3440 nM and the viability at 10 µM [3] was 16.5%. The IC50 [4] was 1390 nM, the IC50 [5] was > 10000 nM and the IC50 [6] was 500 nM.
Compound `COC(=O)c1cc(NC2=NC(=O)/C(=C/c3ccc(Cl)cc3)S2)ccc1O` has a viability at 10 µM [3] of 28%.
Work on `COC(=O)c1cc(NC2=NC(=O)/C(=C/c3ccc(N(C)C)cc3)S2)ccc1O` yielded an IC50 [1] of 940 nM, an IC50 [2] of 310 nM and a viability at 10 µM [3] of 16.2%. The IC50 [4] was 180 nM, the IC50 [5] was 2400 nM and the IC50 [6] was 630 nM.
`COC(=O)c1cc(NC2=NC(=O)/C(=C/c3cccc(Br)c3)S2)ccc1O` gave a viability at 10 µM [3] of 68%.
For `COC(=O)c1cc(NC2=NC(=O)/C(=C/c3ccc([N+](=O)[O-])cc3)S2)ccc1O`, the viability at 10 µM [3] was 73.9%.
For `COC(=O)c1cc(NC2=NC(=O)/C(=C/c3cccc(Cl)c3)S2)ccc1O`, the viability at 10 µM [3] was 65.9%.
In the case of `COC(=O)c1cc(NC2=NC(=O)CS2)ccc1O`, the viability at 10 µM [3] is reported as 97%.
With `COC(=O)c1cc(NC2=NC(=O)/C(=C/c3cc(OC)c(OC)c(OC)c3)S2)ccc1O` the viability at 10 µM [3] was 73.3%.
With `COC(=O)c1cc(NC2=NC(=O)/C(=C/c3ccc(Br)cc3)S2)ccc1O` the IC50 [1] was 10000 nM, the IC50 [2] was 5580 nM and the viability at 10 µM [3] was 19%. For the same compound, the IC50 [4] was 3480 nM, the selectivity ratio [7] was 28 and the IC50 [5] was 8300 nM. For the same compound, the IC50 [6] was 70 nM.
With `COC(=O)c1cc(NC2=NC(=O)/C(=C/c3ccccc3)S2)ccc1O` the viability at 10 µM [3] was 67.8%.
Work on `COc1cccc2c1C(=O)c1c(O)c3c(c(O)c1C2=O)C[C@@](O)(C(=O)CO)C[C@@H]3O[C@H]1C[C@H](N)[C@H](O)[C@H](C)O1` [DOXORUBICIN] yielded an IC50 [1] of 350 nM, an IC50 [2] of 380 nM and a viability at 10 µM [3] of 4%. It also gave an IC50 [4] of 100 nM and an IC50 [5] of 450 nM.
In the case of `COC(=O)c1cc(NC2=NC(=O)/C(=C/c3ccc(OC)c(OC)c3)S2)ccc1O`, the viability at 10 µM [3] is reported as 26.6%.
`COC(=O)c1cc(NC2=NC(=O)/C(=C/c3ccc4c(c3)OCO4)S2)ccc1O` showed a viability at 10 µM [3] of 28%.
Compound `COC(=O)c1cc(NC2=NC(=O)/C(=C/c3ccccc3Cl)S2)ccc1O` has a viability at 10 µM [3] of 85%.
Work on `COC(=O)c1cc(NC2=NC(=O)/C(=C/c3cccc([N+](=O)[O-])c3)S2)ccc1O` yielded a viability at 10 µM [3] of 82.2%.
`COC(=O)c1cc(NC2=NC(=O)/C(=C/c3ccc(OC)cc3)S2)ccc1O` gave a viability at 10 µM [3] of 26%.
`COC(=O)c1cc(NC2=NC(=O)/C(=C/c3ccc(F)cc3)S2)ccc1O` showed a viability at 10 µM [3] of 86%.
Work on `COC(=O)c1cc(NC2=NC(=O)/C(=C/c3ccccc3OC)S2)ccc1O` yielded a viability at 10 µM [3] of 70%.
Work on `COC(=O)c1cc(NC2=NC(=O)/C(=C/c3ccc(O)cc3)S2)ccc1O` yielded a viability at 10 µM [3] of 93.5%.
